Shown is part of a subset that was picked to be rich in hits.
CHOP UPR activ: activators of apoptotic CHOP UPR arm, primary screen, cell-based, CHO-CHOP luciferase reporter, luminescence, uHTS | UPR activation; percent of tunicamycin response over DMSO baseline | activation, % at 10 µM | hit rate 0.34% among 330,000;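 active = at 10 µM dose, activation of 40% or more, normalized to positive control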;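 note: 100% = tunicamycin at 10 µg/mL and 0% = DMSO alone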
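assay system = CHO CHOP reporter cells | amount = 500 CHO-CHOP cells per well | buffer or medium = F12 with 10% FBS | incubation = 16-18 h cell attachment, then 6 h compound exposure, 37 °C | detection = luminescence read with Steady-Glo | read-out = percent activation relative to tunicamycin control | controls = tunicamycin high control, DMSO low control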
PvdQ acylase: P. aeruginosa PvdQ acylase inhibitors, primary screen, biochemical, fluorescence, plate reader and imaging, single point | PvdQ acylase [Pseudomonas aeruginosa LESB58] | purified PvdQ acylase | inhibition, % at 10 µM | hit rate 0.063% among 340,000 | AID 488965, 2010; in the data active = inhibition above about 30%, passing the limit was not always enough;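 note: 0% = vehicle neutral wells and 100% = reference inhibitor wells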
CHOP inhibitor: inhibitors of CHOP promoter induction, primary screen, cell-based, unfolded protein response, luciferase reporter. CHO-K1 CHOP-promoter luciferase, tunicamycin-induced, 15-18 h. inhibition, % at 10 µM. hit rate 3.8% among 220,000;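 active = compounds that reduced the stress-induced luciferase reporter signal by more than about 70% of percent inhibition, limit read from the data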;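 note: 0% = tunicamycin plus vehicle and 100% = wells without tunicamycin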
XBP1 UPR activ: activators of adaptive XBP1 UPR arm, primary screen, cell-based, CHO-XBP1 luciferase reporter, luminescence, uHTS. activation, % at 20 µM. AID 463104, 2010. IRE1-XBP1 UPR activation; percent of tunicamycin response, DMSO as zero. hit rate 0.33% among 330,000;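 active = versus positive control, 20 µM dose yields 30% or more activation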;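 note: 100% = tunicamycin at 10 µg/mL and 0% = DMSO only wells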
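Material: CHO-XBP1 cells stably carrying IRE1-XBP1-driven luciferase reporter | Medium: F12 with 10% serum | Compound dosing: 20 µM single concentration, DMSO 1% | Incubation: Overnight seeding at 37 °C, 6 h compound treatment at 37 °C | Detection: Steady-Glo luminescence read | Read-out basis: % activation of reporter signal versus tunicamycin and DMSO controls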
* marks the source's active call; other numbers are inactive results; / = no result given; ! = not confirmed by another sample.

SMILES	CHOP UPR activ	PvdQ acylase	CHOP inhibitor	XBP1 UPR activ
Cc1c(C(=O)OC(C)C)sc(N)c1C(=O)OC(C)C	2.6	12.8	81.7*	5.6
COc1cccc(NC(=O)NCCc2ccc(Cl)cc2)c1	-0.6	-7.0	-4.5	-2.3
CC(C)[C@H](NS(=O)(=O)c1ccccc1)C(=O)OCC(=O)Nc1cccc(S(N)(=O)=O)c1	0.4	-13.7	/	-1.1
O=C(CCCOc1ccc(Cl)cc1Cl)N/N=C/c1ccccc1	-0.6	-10.7	-11.6	-2.7
CCOc1ccc2[nH]c(=O)c(CN(Cc3cccs3)Cc3nnnn3C(C)(C)C)cc2c1	0.3	-8.3	95.9*	-1.1
CCOC(=O)c1sc(NC(=O)c2cc(-c3ccccc3C)nc3ccccc23)c(C#N)c1C	5.3	-3.4	71.8*	-3.8
CCOc1ccc(NC(=O)c2sc(NC(C)=O)c(C(=O)OC)c2C)cc1	-1.0	-16.2	73.1*	6.8
FC(F)(F)c1cc(Sc2ccccc2)nc(-c2ccccn2)n1	-0.6	-2.8	71.2*	3.8
COc1cc(OC)cc(C(=O)NC(=S)N(Cc2ccccc2)C(C)C)c1	0.1	-8.8	/	-2.8
Cc1ccccc1NC(=O)c1ccc2nc(N3CCOCC3)sc2c1	2.5	2.9	/	-0.4
CCN1C(=O)C(CC(=O)Nc2ccc(OC)cc2)N(CCc2ccccc2)C1=S (stereo not given)	-0.6	-4.2	7.8	-1.0
CSc1ccc(/C=C/C(=O)N2CCN(c3ccccn3)CC2)cc1	-0.1	-7.7	/	-3.9
O=C(Cn1nnc(-c2ccc(CN3CCOCC3)cc2)n1)N(c1ccccc1)c1ccccc1	-0.9	7.1	19.0	-2.4
Cc1csc(SCC(=O)N(C)C2CCS(=O)(=O)C2)n1 (stereo not given)	2.1	-10.2	/	-1.6
Cc1[nH]nc2c1C1(CCN(C(=O)OCc3ccccc3)CC1)C(C#N)=C(N)O2	-2.1	-2.0	73.3*	-2.1
CN1C(=O)c2cccc(NCCCN3C(=O)c4ccccc4C3=O)c2C1=O	0.8	-15.3	5.2	0.3
CCOc1ccccc1NC(=O)CCNC(=O)c1ccc(Cl)cc1	2.1	-6.1	14.0	0.5
COc1ccc(CN2C(=O)c3ccccc3C2C(=O)NC2CCC(C)CC2)c(OC)c1 (stereo not given)	-2.1	-12.6	8.8	1.3
Cc1ccc([N+](=O)[O-])cc1N/C=C1\CCc2ccccc2C1=O	13.5	-0.6	85.1*	3.5
O=C(CCN1C(=O)/C(=C/c2cccs2)SC1=S)Nc1ccc(C(=O)O)cc1	2.4	11.2	/	-0.3
CC(=O)N[C@H](C(=O)O)C(C)(C)SN=O	/	/	16.9	/
COc1cc2nc(CN(C)Cc3ccc(SC)cc3)[nH]c(=O)c2cc1OC	-1.0	-12.9	24.9	-1.1
O=C(COc1ccc(Cl)cc1Cl)N/N=C/c1ccc[nH]1	6.9	0.7	/	-2.2
CCc1ccc(N2CC(C(=O)OCC(=O)NC3CC3)CC2=O)cc1 (stereo not given)	-1.6	-8.6	/	1.0
CC(C)=CC1C(C(=O)Nc2ccc(Br)cn2)C1(C)C (stereo not given)	1.6	-10.4	75.7*	-4.1
SMILES	CHOP UPR activ	PvdQ acylase	CHOP inhibitor	XBP1 UPR activ
N#C/C(=C\c1ccccc1[N+](=O)[O-])C(=O)NCc1ccccc1	-1.1	-5.1	-17.0	5.2
CC(=O)Nc1ccc(-c2csc(NC(=O)C3CCN(S(=O)(=O)c4cccs4)CC3)n2)cc1	/	17.1	80.6*	/
Cc1ccc2c(c1)N=C(c1ccc(F)cc1)CO2	5.8	20.4	78.5*	-0.1
O=S1(=O)CCOCCN1Cc1ccc(Cl)cc1Cl	1.7	/	/	0.4
O=c1[nH]c(CSc2ncc(C(F)(F)F)cc2Cl)nc2ccccc12	0.8	-5.1	-4.5	3.9
COc1ccc(/C=C/C(=O)OCC(=O)Nc2cc3oc4ccccc4c3cc2OC)cc1	115.1*	/	36.7	162.5*
CC(C)OCCCN1C(=O)c2[nH]nc(-c3ccccc3O)c2C1c1cccc(Cl)c1 (stereo not given)	-1.2	-5.1	94.5*	1.0
CC(C)(C)c1ccc(/C=N/NC(=S)NC2CCCCC2)cc1	-0.2	7.7	72.4*	6.0
O=S(=O)(Nc1ccc(N=Nc2ccc(O)c3ccccc23)cc1)c1ccccc1	2.1	4.1	89.2*	4.3
CCOc1ccc(C2NCCc3cc(OC)c(OC)cc32)cc1OC (stereo not given)	2.2	-7.8	/	2.6
N#Cc1c(-c2ccccc2)cc(-c2ccc(O)cc2)nc1N	2.6	6.9	/	8.8
Cc1ccc(NC(=O)/C=C/c2cccc(C(F)(F)F)c2)cc1	6.8	-8.1	34.7	0.2
CCOC(=O)/C(C#N)=C/c1c(Oc2cccc(C)c2)nc2c(C)cccn2c1=O	-0.3	-14.5	77.0*	0.9
COC(=O)c1c(C)n(-c2ccc(OC)cc2)c2ccc(O)cc12	-3.4	5.0	74.1*	-3.3
Cc1cc(Cl)ccc1Oc1ccc(C(N)=O)cc1[N+](=O)[O-]	1.1	-19.9	81.2*	0.4
CCOC(=O)c1ccc(N2Cc3ccccc3C2=N)cc1	4.2	57.7*	-30.7	-1.4
CCc1cc2cc3c(cc2nc1SCC(=O)Nc1cc(C)on1)OCO3	10.5	-1.4	95.1*	14.8
Cc1ccc(S(=O)(=O)N2CCOCC2)cc1NC(=O)COC(=O)CSc1ccc(Br)cc1C	-2.7	-12.7	19.0	0.5
COc1ccc(Cl)cc1NC(=O)CN(C)C1CCCCC1	-0.7	-20.0	76.5*	1.8
Cc1ccc(C)n1-n1c(C)nc2sc3c(c2c1=O)CCCCC3	-1.1	-0.5	79.2*	-4.5
CC(C)Oc1ccc(C2NC(=O)c3ccccc3O2)cc1 (stereo not given)	5.4	1.6	/	-4.7
CCOc1cc(/C=C2\CCCC(C(=O)C(F)(F)F)=C2O)ccc1O	0.8	11.3	74.8*	-0.2
CC(NC(=O)CN1CCN(CC(=O)Nc2ccccc2Cl)CC1)c1ccc(Br)cc1 (stereo not given)	-0.3	-19.7	/	-3.4
O=C(Nc1cccc(NC(=O)c2cccs2)c1)c1ccc(Br)o1	-0.7	10.5	/	-5.6
CC(=O)CSc1nc(C(F)(F)F)cc(=O)n1-c1ccccc1	-2.0	-10.4	20.5	1.3
SMILES	CHOP UPR activ	PvdQ acylase	CHOP inhibitor	XBP1 UPR activ
O=C1/C(=C\c2cccnc2)SC(=S)N1c1ccc(F)cc1	1.1	-6.6	42.9	-3.1
CCOC(=O)N1CCN(CC(=O)Nc2ccc(Oc3ccccc3)cc2)CC1	1.8	-7.9	81.9*	0.9
CCN(C(=O)c1ccc2c(Cl)c3c(nc2c1)CCC3)c1ccc(C)c(C)c1	-1.9	-7.6	91.0*	-1.5
Cc1cc(=O)[nH]c(SCC(=O)N2CCN(C(c3ccccc3)c3ccccc3)CC2)n1	-1.2	1.7	73.7*	-0.5
COc1ccc(C(=O)Nc2cc3c4c(c2)CC(=O)N4CCC3)cc1	3.3	1.2	/	2.3
O=S(=O)(Nc1nc2ccccc2nc1Nc1ccc(N2CCOCC2)cc1)c1cc(Cl)ccc1Cl	0.8	-1.8	74.2*	-3.1
